Data taken from ChEMBL document CHEMBL1833801, “Natural daucane sesquiterpenes with antiproliferative and proapoptotic activity against human tumor cells” (Bioorg Med Chem, 2011).
The source made the active and inactive calls. No cut-off for these calls is given here.

Columns and labels:
HeLa = test: Cytotoxicity against human HeLa cells after 72 hrs by MTT assay; assay type: functional, cell-based
A549 = test: Cytotoxicity against human A549 cells after 72 hrs by MTT assay; assay type: functional, cell-based; conditions: A549, 72 h
HL-60 = test: Cytotoxicity against human HL60 cells after 72 hrs by MTT assay; assay type: functional, cell-based; conditions: HL-60, 72 h
Jurkat [1] = test: Cytotoxicity against human Jurkat cells after 72 hrs by MTT assay; assay type: functional, cell-based
K562 = test: Cytotoxicity against human K562 cells after 72 hrs by MTT assay; assay type: functional, cell-based; conditions: K562, 72 h
[2] = Cytotoxicity against human RS4:11 cells after 72 hrs by MTT assay; assay type: functional, cell-based; conditions: RS4-11, 72 h
[3] = Cytotoxicity against human SEM cells after 72 hrs by MTT assay; assay type: functional, cell-based
Jurkat [4] = test: Cell cycle arrest in human Jurkat cells assessed as accumulation at G1 phase after 48 hrs using propidium iodide staining by flow cytometry; assay type: functional, cell-based
Summary of the method: (§1)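 Exponentially growing Jurkat cells, 2.5×10^5, exposed to 1.25–100 µM for 48 h. Cells fixed in ice-cold 70% ethanol, lysed in buffer with RNase A and 0.1% Triton X-100, stained with propidium iodide. Cell-cycle phases read by flow cytometry. Mean ± SEM of three independent experiments; two-sided Student's t test against control.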

Jurkat [5] = test: Cell cycle arrest in human Jurkat cells assessed as accumulation at G1 phase at 50 uM after 48 hrs using propidium iodide staining by flow cytometry; assay type: functional, cell-based; summary of the method: as §1
PBL [6] = test: Cytotoxicity against human PBL after 72 hrs by MTT assay; assay type: cell-based
Summary of the method: (§2)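 PBL from healthy donors separated on a density gradient, washed, held at 1.0×10^6 cells/mL in RPMI-1640 with 10% FCS overnight. Non-adherent cells resuspended at 5×10^5 cells/mL. Stimulated cultures received 2.5 µg/mL PHA; resting cultures had none. Compound at several concentrations for 72 h, viability by MTT, IC50 taken. Mean ± SEM of three experiments.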

PBL [7] = test: Cytotoxicity against PHA-stimulated human PBL after 72 hrs by MTT assay; assay type: cell-based; summary of the method: as §2
Jurkat [8] = test: Induction of apoptosis in human Jurkat cells assessed as increase in late apoptotic cells after 24 hrs by FITC-conjugated annexin V and propidium iodide staining-based flow cytometry; assay type: functional, cell-based
Summary of the method: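 Jurkat cells exposed for 24 and 48 h, over a range of 1.25–100 µM, then co-stained with Annexin-V-FITC and propidium iodide. Read by flow cytometry, excitation 488 nm, emission 525 and 585 nm. Quadrants scored as A+/PI− (early apoptotic) and A+/PI+ (late apoptotic), compared with untreated cells. Mean ± SEM of three independent experiments.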

SMILES	IC50 (HeLa) [µM]	IC50 (A549) [µM]	IC50 (HL-60) [µM]	IC50 (Jurkat [1]) [µM]	IC50 (K562) [µM]	IC50 [2] [µM]	IC50 [3] [µM]	Activity (Jurkat [4])	Activity (Jurkat [5])	IC50 (PBL [6]) [µM]	IC50 (PBL [7]) [µM]	Activity (Jurkat [8])
COc1ccc(C(=O)O[C@H]2CC(C)=C[C@@H](OC(C)=O)[C@@]3(C)[C@@H](OC(C)=O)C[C@@](O)(C(C)C)[C@H]23)cc1	> 100	> 100	83.5	62.2	> 100	42.9	32.9	–	–	–	–	–
COc1ccc(C(=O)OCC2=CC[C@@]3(C)CCC(C(C)C)=C3CC2)cc1	> 100	> 100	30.7	25.6	67	44.1	25.5	–	–	–	–	–
COc1ccc(C(=O)O[C@H]2CC(C)=C[C@@H](O)[C@@]3(C)[C@@H](OC(C)=O)C[C@@](O)(C(C)C)[C@H]23)cc1	> 100	> 100	24	33.6	85.2	70.4	> 100	–	–	–	–	–
CC1=C[C@H](OC(=O)c2ccc(O)cc2)[C@@H]2[C@](C)(CC[C@@]2(O)C(C)C)CC1=O	26.1	14.5	82.5	40.5	> 100	28.2	24.4	–	–	–	–	–
COc1ccc(C(=O)OCC2=CC[C@@]3(C)CC[C@]4(C(C)C)O[C@]34CC2)cc1	> 100	> 100	> 100	> 100	> 100	60.9	84	–	–	–	–	–
CC1=CC[C@]2(C)[C@@H]([C@@H](OC(=O)c3ccc(O)cc3)C1)[C@](O)(C(C)C)C[C@@H]2O	56.5	83.7	3.5	40.3	95	33.4	22.4	–	–	–	–	–
COc1ccc(C(=O)O[C@H]2CC(C)=C[C@H](OC(C)=O)[C@]3(C)[C@@H]2[C@](O)(C(C)C)C[C@@H]3O)cc1	52.6	> 100	14.9	9.1	70.4	26.8	26.5	Active	inactive	30.3	33.7	Dose-dependent effect
